From ChEMBL document CHEMBL3120102, “Structure-based design, synthesis and biological evaluation of novel anthra[1,2-d]imidazole-6,11-dione homologues as potential antitumor agents” (2013)

Legend:
Format in all cases: functional
[1] = test system: MDA-MB-231; assay: Cytotoxicity against human MDA-MB-231 cells assessed as growth inhibition after 48 hrs by SRB assay
Procedure, shortened: (§1)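 NCI 60-cell-line screen, five-dose stage: each cell line exposed for 48 h to five concentrations spanning five log steps; cellular protein measured by sulforhodamine B colorimetry. A time-zero cell control and plates without drug are used to derive GI50, TGI and LC50 from log-concentration dose-response curves.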

[2] = test system: OVCAR-5; assay: (§2) Cytotoxicity against human OVCAR5 cells assessed as growth inhibition after 48 hrs by SRB assay; procedure, shortened: as §1
[3] = as §2; details: OVCAR-5, 48 h; procedure, shortened: as §1
[4] = test system: MDA-MB-435; assay: Cytotoxicity against human MDA-MB-435 cells assessed as growth inhibition after 48 hrs by SRB assay; procedure, shortened: as §1
[5] = test system: TK-10; assay: Cytotoxicity against human TK10 cells assessed as growth inhibition after 48 hrs by SRB assay
Procedure, shortened: (§3)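 NCI 60-cell-line screen, two stages. Five-dose testing at […]. Cellular protein measured by sulforhodamine B colorimetry after 48 h drug exposure. A time-zero control and drug-free plates are used to derive GI50, TGI and LC50 from dose-response curves plotted as log10 concentration per cell line.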

[6] = test system: OVCAR-4; assay: (§4) Cytotoxicity against human OVCAR4 cells assessed as growth inhibition after 48 hrs by SRB assay; procedure, shortened: as §1
[7] = as §4; details: OVCAR-4, 48 h; procedure, shortened: as §1
[8] = test system: 786-0; assay: Cytotoxicity against human 786-0 cells assessed as growth inhibition after 48 hrs by SRB assay
Procedure, shortened: (§5)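 NCI 60-cell-line five-dose screen at […]. Drug exposure was 48 h, followed by sulforhodamine B protein staining. GI50, TGI and LC50 were calculated against a time-zero control and untreated plates, with dose–response curves plotted from log10 concentration.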

[9] = test system: NCI-H522; assay: Cytotoxicity against human NCI-H522 cells assessed as growth inhibition after 48 hrs by SRB assay; procedure, shortened: as §1
[10] = test system: IGROV-1; assay: Cytotoxicity against human IGROV1 cells assessed as growth inhibition after 48 hrs by SRB assay; procedure, shortened: as §5
[11] = test system: HL-60(TB); assay: Cytotoxicity against human HL-60(TB) cells assessed as growth inhibition after 48 hrs by SRB assay
Procedure, shortened: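 NCI 60-cell panel five-concentration stage (0.01, 0.1, 1, 10, 100) in HL-60(TB). Cellular protein was measured by sulforhodamine B colorimetry after 48 h of exposure. A time-zero cell control and untreated plates allowed calculation of GI50, TGI and LC50. These were read from log10 concentration dose-response curves.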

[12] = test system: SK-MEL-2; assay: Cytotoxicity against human SK-MEL-2 cells assessed as growth inhibition after 48 hrs by SRB assay; procedure, shortened: as §1
[13] = test system: SR; assay: Cytotoxicity against human SR cells assessed as growth inhibition after 48 hrs by SRB assay; procedure, shortened: as §3
[14] = test system: A498; assay: Cytotoxicity against human A498 cells assessed as growth inhibition after 48 hrs by SRB assay; procedure, shortened: as §5
[15] = test system: Malme-3M; assay: Cytotoxicity against human MALME-3M cells assessed as growth inhibition after 48 hrs by SRB assay; procedure, shortened: as §5
[16] = test system: ACHN; assay: Cytotoxicity against human ACHN cells assessed as growth inhibition after 48 hrs by SRB assay; procedure, shortened: as §5
[17] = test system: SF-295; assay: Cytotoxicity against human SF295 cells assessed as growth inhibition after 48 hrs by SRB assay; procedure, shortened: as §1
[18] = Cytotoxicity against human Hs578T cells assessed as cell growth at 10 uM after 48 hrs by SRB assay; details: Hs-578T, read-out: Activity
[19] = test system: BT-549; assay: Cytotoxicity against human BT549 cells assessed as growth inhibition after 48 hrs by SRB assay; procedure, shortened: as §5
[20] = test system: UO-31; assay: (§6) Cytotoxicity against human UO31 cells assessed as growth inhibition after 48 hrs by SRB assay; procedure, shortened: as §3
[21] = as §6; details: UO-31, 48 h; procedure, shortened: as §3
[22] = test system: K562; assay: Cytotoxicity against human K562 cells assessed as growth inhibition after 48 hrs by SRB assay; procedure, shortened: as §5
[23] = test system: HCC 2998; assay: Cytotoxicity against human HCC2998 cells assessed as growth inhibition after 48 hrs by SRB assay; procedure, shortened: as §5
[24] = test system: MDA-MB-468; assay: Cytotoxicity against human MDA-MB-468 cells assessed as growth inhibition after 48 hrs by SRB assay; procedure, shortened: as §1
[25] = test system: HT-29; assay: Cytotoxicity against human HT-29 cells assessed as cell growth at 10 uM after 48 hrs by SRB assay; details: HT-29, 48 h, read-out: Activity
[26] = test system: SNB-19; assay: Cytotoxicity against human SNB19 cells assessed as growth inhibition after 48 hrs by SRB assay; procedure, shortened: as §3
[27] = test system: NCI-H226; assay: Cytotoxicity against human NCI-H226 cells assessed as growth inhibition after 48 hrs by SRB assay; procedure, shortened: as §1
[28] = test system: UACC-62; assay: Cytotoxicity against human UACC62 cells assessed as growth inhibition after 48 hrs by SRB assay; procedure, shortened: as §3
[29] = test system: HCT-116; assay: Cytotoxicity against human HCT116 cells assessed as growth inhibition after 48 hrs by SRB assay; procedure, shortened: as §5
[30] = read-out: LC50 (the source's name)

## CCSc1nc2ccc3c(c2[nH]1)C(=O)c1ccccc1C3=O
[1]
  growth inhibition (GI): Dose-dependent effect
[1]; MDA-MB-231, 48 h
  GI50: 20.7 µM
  LC50: > 100 µM
  TGI: > 100 µM
[2]
  growth inhibition (GI): Dose-dependent effect
[3]
  GI50: 6.25 µM
  LC50: > 100 µM
  TGI: > 100 µM
[4]
  growth inhibition (GI): Dose-dependent effect
[4]; MDA-MB-435, 48 h
  GI50: 76.5 µM
  LC50: > 100 µM
  TGI: > 100 µM
[5]
  growth inhibition (GI): Dose-dependent effect
[5]; TK-10, 48 h
  GI50: 7.4 µM
  LC50: > 100 µM
  TGI: > 100 µM
[6]
  growth inhibition (GI): Dose-dependent effect
[7]
  GI50: 3.17 µM
  LC50 (concentration killing 50% of cells): > 100 µM
  TGI: > 100 µM
[8]
  growth inhibition (GI): Dose-dependent effect
[8]; 786-0, 48 h
  GI50: 46.7 µM
  LC50 (concentration causing 50% net cell kill): > 100 µM
  TGI: > 100 µM
[9]
  growth inhibition (GI): Dose-dependent effect
[9]; NCI-H522, 48 h
  GI50: 4.07 µM
  TGI: > 100 µM
[9]; NCI-H522, 48 h, read-out: LC50 (the source's name)
  CC50: > 100 µM
[10]
  growth inhibition (GI): Dose-dependent effect
[10]; IGROV-1, 48 h
  GI50: 2.38 µM
  LC50: > 100 µM
  TGI: > 100 µM
[11]
  growth inhibition (GI): Dose-dependent effect
[11]; HL-60, 48 h
  GI50: 5.26 µM
  LC50: > 100 µM
  TGI: > 100 µM
[12]
  growth inhibition (GI): Dose-dependent effect
[12]; SK-MEL-2, 48 h
  GI50: 5.1 µM
  LC50 (50% lethal concentration): > 100 µM
  TGI: > 100 µM
[13]
  GI50: 2.36 µM
  LC50 (50% lethal concentration): > 100 µM
  TGI: > 100 µM
  growth inhibition (GI): Dose-dependent effect
[14]
  growth inhibition (GI): Dose-dependent effect
[14]; A498, 48 h
  GI50: 4.7 µM
  TGI: > 100 µM
[14]; A498, 48 h, read-out: LC50 (the source's name)
  CC50: > 100 µM
[15]
  GI50: 3.58 µM
  TGI: 94 µM
  growth inhibition (GI): Dose-dependent effect
[15]; [30]
  CC50: > 100 µM
[16]
  GI50: 5.09 µM
  TGI: > 100 µM
  growth inhibition (GI): Dose-dependent effect
[16]; [30]
  CC50: > 100 µM
[17]
  growth inhibition (GI): Dose-dependent effect
[17]; SF-295, 48 h
  GI50: 4.17 µM
  LC50: > 100 µM
  TGI: 47.4 µM
[18]
  growth at 10 µM: 85.4%
[19]
  growth inhibition (GI): Dose-dependent effect
[19]; BT-549, 48 h
  GI50: 9.34 µM
  LC50 (concentration killing 50% of cells): > 100 µM
  TGI: > 100 µM
[20]
  growth inhibition (GI): Dose-dependent effect
[21]
  GI50: 3.31 µM
  LC50: > 100 µM
  TGI: > 100 µM
[22]
  growth inhibition (GI): Dose-dependent effect
[22]; K562, 48 h
  GI50: 13.5 µM
  TGI: > 100 µM
[22]; K562, 48 h, read-out: LC50 (the source's name)
  CC50: > 100 µM
[23]
  growth inhibition (GI): Dose-dependent effect
[23]; HCC 2998, 48 h
  GI50: 12.6 µM
  TGI: > 100 µM
[23]; HCC 2998, 48 h, read-out: LC50 (the source's name)
  CC50: > 100 µM
[24]
  growth inhibition (GI): Dose-dependent effect
[24]; MDA-MB-468, 48 h
  GI50: 2.01 µM
  LC50: > 100 µM
  TGI: 59.6 µM
[25]
  growth at 10 µM: 75.2%
[26]
  growth inhibition (GI): Dose-dependent effect
[26]; SNB-19, 48 h
  GI50: > 100 µM
  LC50: > 100 µM
  TGI: > 100 µM
[27]
  growth inhibition (GI): Dose-dependent effect
[27]; NCI-H226, 48 h
  GI50: 14.2 µM
  LC50: > 100 µM
  TGI: > 100 µM
[28]
  growth inhibition (GI): Dose-dependent effect
[28]; UACC-62, 48 h
  GI50: 7.73 µM
  LC50: > 100 µM
  TGI: > 100 µM
[29]
  growth inhibition (GI): Dose-dependent effect
[29]; HCT-116, 48 h
  GI50: 5.59 µM
  LC50: > 100 µM
  TGI: > 100 µM
